Assay [1] concerns the target T1, HDAC3 (Homo sapiens, UniProt O15379). It counts as cell-based. As to conditions: MDA-MB-231 cells, inhibitor 2–12 hours; for photomate labeling (engagement) of HDAC3 after inhibitor treatment: then photomate 10 µM. The procedure, abridged:
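MDA-MB-231 cells were grown 2 days in complete medium, then treated with inhibitor. They were then either lysed directly for Western blot or photolabeled: 10 µM probe for 40 min at 37 °C, ± SAHA 200 µM competitor, then 366 nm irradiation at 4 °C. Lysate (35.2 µg) was clicked to an 800 nm IRDye azide and separated on gel. HDAC3 was co-stained by antibody and imaged at 700/800 nm.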

For assay [2], the target named is T1, HDAC3. Kind of assay: Treatment followed by in situ photolabeling and Western blot, MCF-7 cells. It counts as cell-based. The procedure, abridged:
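MCF-7 cells received TNF-α or vehicle, then photomate 10 µM (± SAHA 200 µM) for 40 min at 37 °C. They were irradiated at 366 nm (35 J/cm2) at 4 °C. Lysate (35.2 µg) was clicked to azide 800CW IRDye (90 min rt), gel-separated and fluorescence-imaged. HDAC3 and phospho-HDAC3 were detected by Western blot with IRDye secondaries.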
Target sequence in this assay (O15379 whole entry): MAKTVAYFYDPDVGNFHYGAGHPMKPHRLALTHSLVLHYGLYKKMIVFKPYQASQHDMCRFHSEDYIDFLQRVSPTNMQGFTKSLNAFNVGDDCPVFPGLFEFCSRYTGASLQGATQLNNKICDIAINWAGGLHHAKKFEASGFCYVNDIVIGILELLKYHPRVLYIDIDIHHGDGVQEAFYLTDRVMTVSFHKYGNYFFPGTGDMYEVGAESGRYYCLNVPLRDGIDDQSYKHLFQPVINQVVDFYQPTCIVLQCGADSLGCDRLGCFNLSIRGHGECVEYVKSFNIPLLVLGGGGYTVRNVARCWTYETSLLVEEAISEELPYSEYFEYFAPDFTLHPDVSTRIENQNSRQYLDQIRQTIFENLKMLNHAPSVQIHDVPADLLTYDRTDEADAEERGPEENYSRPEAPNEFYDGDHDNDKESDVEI
Target sequence in this assay (O75376 whole entry partner): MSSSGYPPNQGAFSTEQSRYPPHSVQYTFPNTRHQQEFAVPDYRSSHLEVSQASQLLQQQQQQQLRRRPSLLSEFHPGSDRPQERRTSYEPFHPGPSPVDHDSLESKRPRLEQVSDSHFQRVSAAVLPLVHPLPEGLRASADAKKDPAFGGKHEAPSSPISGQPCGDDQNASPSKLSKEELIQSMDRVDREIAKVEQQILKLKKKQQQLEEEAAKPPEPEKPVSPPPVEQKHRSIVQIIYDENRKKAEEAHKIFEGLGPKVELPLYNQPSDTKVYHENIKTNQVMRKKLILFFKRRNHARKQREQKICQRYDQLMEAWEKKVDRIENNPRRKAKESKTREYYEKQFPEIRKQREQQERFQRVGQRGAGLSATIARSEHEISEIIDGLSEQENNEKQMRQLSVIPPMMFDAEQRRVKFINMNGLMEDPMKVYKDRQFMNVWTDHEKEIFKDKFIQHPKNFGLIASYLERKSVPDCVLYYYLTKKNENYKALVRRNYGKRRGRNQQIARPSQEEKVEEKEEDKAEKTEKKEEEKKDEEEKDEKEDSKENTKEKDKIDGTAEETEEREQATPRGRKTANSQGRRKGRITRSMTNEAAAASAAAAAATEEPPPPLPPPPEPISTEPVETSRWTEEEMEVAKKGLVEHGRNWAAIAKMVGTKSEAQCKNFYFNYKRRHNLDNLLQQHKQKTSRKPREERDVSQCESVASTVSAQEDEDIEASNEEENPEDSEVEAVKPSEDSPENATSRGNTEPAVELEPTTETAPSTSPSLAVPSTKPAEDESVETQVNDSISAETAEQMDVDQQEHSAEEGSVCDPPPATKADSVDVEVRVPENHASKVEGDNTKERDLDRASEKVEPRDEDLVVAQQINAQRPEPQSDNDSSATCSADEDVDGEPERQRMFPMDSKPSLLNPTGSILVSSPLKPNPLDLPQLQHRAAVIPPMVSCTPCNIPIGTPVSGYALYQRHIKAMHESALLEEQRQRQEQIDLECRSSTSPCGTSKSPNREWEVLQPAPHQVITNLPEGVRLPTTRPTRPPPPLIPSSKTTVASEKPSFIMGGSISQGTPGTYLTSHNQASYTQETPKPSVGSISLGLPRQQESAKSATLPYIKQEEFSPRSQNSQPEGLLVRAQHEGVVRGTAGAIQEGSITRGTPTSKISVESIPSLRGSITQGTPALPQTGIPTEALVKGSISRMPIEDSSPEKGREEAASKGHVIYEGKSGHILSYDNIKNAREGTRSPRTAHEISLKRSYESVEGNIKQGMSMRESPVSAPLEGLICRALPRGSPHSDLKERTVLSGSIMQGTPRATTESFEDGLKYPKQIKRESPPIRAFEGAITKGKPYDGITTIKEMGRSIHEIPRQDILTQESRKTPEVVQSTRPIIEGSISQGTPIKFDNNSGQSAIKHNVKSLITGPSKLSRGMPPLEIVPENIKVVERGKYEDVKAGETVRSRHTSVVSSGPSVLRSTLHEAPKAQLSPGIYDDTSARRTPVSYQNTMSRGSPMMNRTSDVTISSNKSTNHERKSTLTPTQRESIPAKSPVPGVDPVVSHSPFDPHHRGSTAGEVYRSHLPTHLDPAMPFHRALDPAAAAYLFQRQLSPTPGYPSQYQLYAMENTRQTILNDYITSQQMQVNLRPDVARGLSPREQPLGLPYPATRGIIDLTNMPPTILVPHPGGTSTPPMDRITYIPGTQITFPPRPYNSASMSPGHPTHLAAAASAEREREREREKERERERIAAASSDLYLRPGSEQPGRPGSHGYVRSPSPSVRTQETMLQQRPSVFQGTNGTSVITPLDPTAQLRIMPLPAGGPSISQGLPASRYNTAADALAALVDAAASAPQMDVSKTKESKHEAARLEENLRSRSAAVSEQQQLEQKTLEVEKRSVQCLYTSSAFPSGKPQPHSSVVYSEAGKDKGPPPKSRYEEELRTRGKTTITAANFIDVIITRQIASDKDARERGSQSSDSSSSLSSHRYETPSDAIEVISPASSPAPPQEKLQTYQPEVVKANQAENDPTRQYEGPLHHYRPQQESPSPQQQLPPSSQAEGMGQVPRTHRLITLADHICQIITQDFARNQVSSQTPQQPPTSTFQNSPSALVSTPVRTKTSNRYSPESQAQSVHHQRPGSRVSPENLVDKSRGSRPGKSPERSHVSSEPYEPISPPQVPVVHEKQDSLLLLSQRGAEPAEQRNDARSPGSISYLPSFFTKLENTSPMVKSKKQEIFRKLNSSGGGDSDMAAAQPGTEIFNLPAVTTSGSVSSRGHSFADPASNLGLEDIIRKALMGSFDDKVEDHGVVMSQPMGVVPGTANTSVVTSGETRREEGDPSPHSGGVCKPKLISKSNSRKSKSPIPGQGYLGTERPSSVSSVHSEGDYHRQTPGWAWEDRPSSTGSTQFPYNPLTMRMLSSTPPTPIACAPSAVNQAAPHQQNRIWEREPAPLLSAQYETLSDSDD
Target sequence in this assay (O60907 whole entry partner): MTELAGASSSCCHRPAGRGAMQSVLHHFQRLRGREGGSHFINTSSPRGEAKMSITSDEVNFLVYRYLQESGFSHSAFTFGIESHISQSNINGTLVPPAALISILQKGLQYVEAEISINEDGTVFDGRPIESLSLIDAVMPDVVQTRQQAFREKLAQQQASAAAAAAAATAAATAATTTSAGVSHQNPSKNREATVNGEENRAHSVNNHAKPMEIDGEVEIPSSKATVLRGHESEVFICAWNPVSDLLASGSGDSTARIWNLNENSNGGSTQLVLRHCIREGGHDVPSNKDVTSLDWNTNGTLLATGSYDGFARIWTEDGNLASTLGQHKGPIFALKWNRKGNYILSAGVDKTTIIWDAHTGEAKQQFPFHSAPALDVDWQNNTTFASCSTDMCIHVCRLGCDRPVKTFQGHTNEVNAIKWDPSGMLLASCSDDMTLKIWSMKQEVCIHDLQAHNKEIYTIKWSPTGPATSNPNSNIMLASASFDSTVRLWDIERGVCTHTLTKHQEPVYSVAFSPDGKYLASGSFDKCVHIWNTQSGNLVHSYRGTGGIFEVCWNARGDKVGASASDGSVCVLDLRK
Target sequence in this assay (Q13227 whole entry partner): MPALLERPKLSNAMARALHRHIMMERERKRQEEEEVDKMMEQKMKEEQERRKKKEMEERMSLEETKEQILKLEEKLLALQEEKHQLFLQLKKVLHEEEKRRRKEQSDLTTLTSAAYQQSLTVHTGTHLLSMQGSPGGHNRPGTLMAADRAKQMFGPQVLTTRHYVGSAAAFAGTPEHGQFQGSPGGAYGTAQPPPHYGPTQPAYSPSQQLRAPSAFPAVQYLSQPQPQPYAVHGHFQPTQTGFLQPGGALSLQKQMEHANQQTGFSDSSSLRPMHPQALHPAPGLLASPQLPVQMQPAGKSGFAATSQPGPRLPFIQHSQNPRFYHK
Background: Immunoblotting shows a protein as a band on a membrane.

The subject of assay [3] is recombinant class I and II HDACs. Nature of the assay: Photolabeling of recombinant proteins, gel based visualization. It counts as binding.
In the next assay the target is recombinant HDAC4 (Homo sapiens, UniProt P56524). Kind of assay: Fluorogenic enzymatic assay, recombinant HDAC4. It counts as biochemical.
The target in a further assay is T2, recombinant HDAC8 (Homo sapiens, UniProt Q9BY41).
T2 sequence (Q9BY41 1-377): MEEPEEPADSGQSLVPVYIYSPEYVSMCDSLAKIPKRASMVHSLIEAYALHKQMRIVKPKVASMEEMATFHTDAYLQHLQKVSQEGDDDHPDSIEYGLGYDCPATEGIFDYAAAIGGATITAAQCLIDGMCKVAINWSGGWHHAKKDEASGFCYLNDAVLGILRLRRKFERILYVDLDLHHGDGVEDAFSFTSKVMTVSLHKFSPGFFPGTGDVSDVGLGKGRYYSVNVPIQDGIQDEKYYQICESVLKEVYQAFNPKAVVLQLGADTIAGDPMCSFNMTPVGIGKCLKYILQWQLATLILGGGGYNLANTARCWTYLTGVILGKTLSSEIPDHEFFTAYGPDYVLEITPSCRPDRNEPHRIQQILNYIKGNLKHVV
Nature of the assay: Fluorogenic enzymatic assay, recombinant HDAC8. It counts as biochemical. The procedure, abridged:
(§1)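 Deacetylase activity of recombinant human class I HDAC isoforms was measured with a fluorogenic assay following previously published procedures. Inhibition is reported as log IC50, as the average ± s.e. of n=3.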

Assay [4] concerns the target T1, HDAC3. Nature of the assay: Fluorogenic enzymatic assay, recombinant HDAC3. It counts as biochemical. The procedure, abridged: as §1
Target sequence in this assay (O15379 whole entry): as the sequence (O15379 whole entry) above
Target sequence in this assay (Q9Y618 395-489 partner limits assumed): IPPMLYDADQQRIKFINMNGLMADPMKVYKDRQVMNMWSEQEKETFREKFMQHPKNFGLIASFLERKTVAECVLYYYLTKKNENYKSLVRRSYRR
The test system of assay [5] is class I and II HDACs. It counts as cell-based, Human. The settings on record: seven breast cancer cell lines, photomate 10 µM. The procedure, abridged:
(§2)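 Cells at 90% confluence were pretreated with SAHA (200 µM) or DMSO, then given photomate 10 µM for 40 min at 37 °C. They were cooled to 4 °C and irradiated at 366 nm (35 J/cm2). Lysate (1 mg) was clicked to azide-biotin (1.5× probe; TCEP, TBTA, CuSO4; 90 min rt), then enriched on streptavidin beads and in-gel digested. Proteins reduced ≥50% by SAHA were scored.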

In assay [6] the target is T3, class I and II HDACs (Homo sapiens, UniProt O15379). It counts as cell-based. As to conditions: P<.0001. The procedure, abridged: as §2
T3 sequence (O15379 whole entry): as the sequence (O15379 whole entry) above
The target in a further assay is recombinant HDAC1 (Homo sapiens, UniProt Q13547). Kind of assay: Fluorogenic enzymatic assay, recombinant HDAC1. It counts as biochemical. The procedure, abridged:
as §1

The next assay concerns the target recombinant HDAC2 (Homo sapiens, UniProt Q92769). Kind of assay: Fluorogenic enzymatic assay, recombinant HDAC2. It counts as biochemical. The procedure, abridged: as §1
In another assay the test system is TNBC cells. Nature of the assay: Efficacy in breast cancer cells. It counts as cell-based, Human. As to conditions: Figure S2B.
Assay [7] concerns class I and II HDACs. Kind of assay: In situ photolabeling of MCF-7 cells, enrichment, Western blot and MS/MS. It counts as cell-based, Human. The settings on record: MCF-7 cells. The procedure, abridged:
(§3)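 MCF-7 cells at 90% confluence were pretreated with SAHA (200 µM) or DMSO, then given 10 µM test compound for 40 min at 37 °C. Cells were cooled to 4 °C, irradiated at 366 nm (35 J/cm2) and lysed in HEPES pH 7.5 buffer. Lysate was click-conjugated to biotin azide (CuSO4/TBTA/TCEP, 90 min, rt), then streptavidin-enriched for Western blot or in-gel tryptic MS/MS. A hit was a protein reduced ≥50% by SAHA and absent in DMSO controls.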

The target in assay [8] is T3, class I and II HDACs. The assay is described as above. It counts as cell-based. The settings on record: MCF-7 cells and other luminal cell types. The procedure, abridged: as §3
Setting [9] is: MCF-7 cells stimulated with TNF-α, compared to TNF-α alone.

Sequence of recombinant HDAC2 (Q92769 whole entry): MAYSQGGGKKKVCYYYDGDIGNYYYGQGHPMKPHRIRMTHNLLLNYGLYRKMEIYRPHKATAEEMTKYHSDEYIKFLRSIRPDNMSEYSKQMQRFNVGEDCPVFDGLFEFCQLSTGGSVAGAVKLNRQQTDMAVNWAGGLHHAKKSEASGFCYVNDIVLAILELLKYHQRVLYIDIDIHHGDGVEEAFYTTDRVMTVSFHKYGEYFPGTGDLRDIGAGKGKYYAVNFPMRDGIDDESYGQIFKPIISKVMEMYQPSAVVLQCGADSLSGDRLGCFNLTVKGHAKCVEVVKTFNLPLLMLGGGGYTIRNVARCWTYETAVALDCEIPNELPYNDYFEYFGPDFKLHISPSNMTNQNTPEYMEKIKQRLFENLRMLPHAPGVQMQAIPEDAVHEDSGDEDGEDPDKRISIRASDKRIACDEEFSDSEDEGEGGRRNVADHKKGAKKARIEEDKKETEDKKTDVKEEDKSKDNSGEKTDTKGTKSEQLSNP
Sequence of recombinant HDAC1 (Q13547 whole entry): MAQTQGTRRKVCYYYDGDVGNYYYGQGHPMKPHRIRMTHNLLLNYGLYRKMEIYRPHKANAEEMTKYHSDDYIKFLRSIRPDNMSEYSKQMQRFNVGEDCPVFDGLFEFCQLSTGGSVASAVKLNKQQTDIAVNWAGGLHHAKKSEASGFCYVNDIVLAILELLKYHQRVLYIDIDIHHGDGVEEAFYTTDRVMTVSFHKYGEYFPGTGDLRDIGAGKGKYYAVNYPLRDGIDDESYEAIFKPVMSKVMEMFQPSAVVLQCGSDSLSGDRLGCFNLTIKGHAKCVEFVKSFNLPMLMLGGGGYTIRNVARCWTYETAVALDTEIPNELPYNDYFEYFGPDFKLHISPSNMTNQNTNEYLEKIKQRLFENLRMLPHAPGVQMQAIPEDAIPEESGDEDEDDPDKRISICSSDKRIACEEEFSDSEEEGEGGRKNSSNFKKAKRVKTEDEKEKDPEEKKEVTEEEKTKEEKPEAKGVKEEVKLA

With `O=C(c1ccc(Nc2nccc(-c3cc4ccccc4s3)n2)cc1)N1CCC(N2CCCC2)CC1` [IKK-16], the “photomate labeling (engagement) of HDAC3 after inhibitor treatment” value (from here on “photomate labeling … after inhibitor treatment”) on HDAC3 [1] is “no change”.
With `Brc1c(Br)c(Br)c2n[nH]nc2c1Br` [TBB], at HDAC3 [1], the “HDAC3 phosphorylation after inhibitor treatment” value is recorded as “Neither of the compounds induced any change” and the “photomate labeling … after inhibitor treatment” value is recorded as “Neither of the compounds induced any change”.
Take `CC/C(=C(\c1ccccc1)c1ccc(OCCN(C)C)cc1)c1ccccc1` [tamoxifen]: on HDAC3 [2] (MCF-7 cells), the “HDAC3 phosphorylation after treatment” value was “no increase” and the “photomate labeling of HDAC3 after treatment” value is given as “no increase”.
For the compound `Oc1c2ccccc2c2c3c(cccc13)N=N2` [SP600125], at HDAC3 [1], the “HDAC3 phosphorylation after inhibitor treatment” value is reported as “complete loss of HDAC3 phosphorylation” and the “photomate labeling … after inhibitor treatment” value is given as “abolished the labeling of HDAC3”.
For `Oc1ccc(-c2nc(-c3ccncc3)c(-c3ccc(F)cc3)[nH]2)cc1` [SB202190], the “photomate labeling … after inhibitor treatment” value at HDAC3 [1] is “increased labeling”.
For the compound `O=C(CCCCCCC(=O)Nc1ccccc1)NO` [SAHA, suberoyl anilide hydroxamic acid], the “photomate labeling of HDAC isoforms upon co-incubation with competitor” value in [3] (SAHA 200 µM, photomate 10 µM) is reported as “Labeling of all HDAC isoforms was lost”.
Usually IC50 stands for the concentration that gives 50% inhibition. On to `C#CCN(CCCCCC(=O)NO)Cc1c(F)c(F)c(N=[N+]=[N-])c(F)c1F` [photomate, 6-((4-Azido-2,3,5,6-tetrafluorobenzyl)(prop-2-yn-1-yl)amino)-N-hydroxyhexanamide], for which the IC50 at recombinant HDAC4 is 20.1 µM; at recombinant HDAC8, 2.27 µM; at HDAC3 [4] it was 0.109 µM; at recombinant HDAC1 it was 0.417 µM; at recombinant HDAC2, 0.132 µM. Further, the “relative potency or affinity based on inhibition or labeling (isoform selectivity)” value in assay [3] (recombinant HDAC1, 2, 3, 8 and 4) was “nonselective for HDAC1, 2 and 3 but shows decreased potency and affinity with respect to HDAC8 and the class II HDAC4”. Besides, in the assay with class I and II HDACs [5], the “HDAC isoforms enriched across cell lines” value was “ubiquitously targeted and enriched HDAC1, 2 and 9 from every cell line”. The “HDAC3 enriched from TNBC cell lines in comparison to luminal subtypes” value at class I and II HDACs [6] is “increased amounts of HDAC3 were enriched from TNBC cell lines”. Moreover, the “efficacy in TNBC cells” value in the assay on TNBC cells is recorded as “increased efficacy in TNBC cells”. In the assay with class I and II HDACs [7], the “HDAC targets identified by MS/MS and Western blot” value is “HDAC1 and 2 were the only HDAC targets”. The “engagement of HDAC3 in cells” value on class I and II HDACs [8] is reported as “could not be detected”.
On to `CCOc1nc(NC(=O)Cc2cc(OC)ccc2OC)cc(N)c1C#N` [TCS 6o], for which, at HDAC3 [1], the “HDAC3 phosphorylation after inhibitor treatment” value is “decreased” and the “photomate labeling … after inhibitor treatment” value is “decreased”. Also, on HDAC3 [2] (setting [9]), the “HDAC3 phosphorylation, JNK inhibitor pretreatment then TNF-α” value was “decrease in HDAC3 labeling and phosphorylation”; the “photomate labeling of HDAC3, JNK inhibitor pretreatment then TNF-α” value is “decrease in HDAC3 labeling and phosphorylation”.
As for TNF-α, the “photomate labeling of HDAC3 after treatment” value at HDAC3 [2] (MCF-7 cells) is listed as “induces specific labeling of HDAC3”.
Turning to `O=c1cc(N2CCOCC2)oc2c(-c3ccccc3)cccc12` [LY294002], on HDAC3 [1], the “HDAC3 phosphorylation after inhibitor treatment” value is given as “Neither of the compounds induced any change” and the “photomate labeling … after inhibitor treatment” value is recorded as “Neither of the compounds induced any change”.
Regarding EGF: MAPK stimulating growth factor, the “photomate labeling of HDAC3 after treatment” value with HDAC3 [2] (MCF-7 cells) is “had no effect”.
Consider `COc1ccc(CNC(=O)Nc2ncc([N+](=O)[O-])s2)cc1` [AR-A014418], for which, on HDAC3 [1], the “HDAC3 phosphorylation after inhibitor treatment” value is “did not affect” and the “photomate labeling … after inhibitor treatment” value is given as “did not affect”.
As for IGF-1: MAPK stimulating growth factor, the “photomate labeling of HDAC3 after treatment” value with HDAC3 [2] (MCF-7 cells) is listed as “had no effect”.

Values taken from publication PMC5693607 (Cell chemical biology, 2017).
